Source: ChEMBL document CHEMBL1155754, “Samioside, a new phenylethanoid glycoside with free-radical scavenging and antimicrobial activities from Phlomis samia” (J Nat Prod, 2001)
In brackets after ≈: the same amount, converted by molar mass. Blank lines part the entries; values can stand above or below the molecule they belong to.

How the values were obtained:
Type in all cases: functional
[1] = system: Radical scavenging activity; assay: Antioxidant activity assessed as DPPH free radical scavenging activity after 30 mins; parameters: concentration or dose not given beside the values
Procedure, shortened: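 Sample mixed with DPPH in ethanol and left 30 min at 37 °C. Optical density read at 515 nm. Ethanol replaced DPPH for the blank and DMSO replaced sample for the control. IC50 (amount scavenging 50% of DPPH) came from regression of average percent DPPH reduction against concentration, over three separate tests.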

Staphylococcus aureus [2] = assay: Antimicrobial activity against Staphylococcus aureus ATCC 25923 by agar dilution method
Procedure, shortened: (§1)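 Agar dilution against the listed ATCC bacterial strains. MIC taken as the lowest concentration preventing visible growth.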

Candida albicans = assay: Antimicrobial activity against Candida albicans ATCC 10231 by disk diffusion method
Procedure, shortened: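 Bauer-Kirby disk diffusion against Candida albicans ATCC 10231; experiments repeated three times, results expressed as average values (zone of inhibition).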

Nakaseomyces glabratus = assay: Antimicrobial activity against Candida glabrata ATCC 28838 by disk diffusion method
Procedure, shortened: (§2)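 Bauer-Kirby disk diffusion against the listed ATCC bacterial and Candida strains. Growth inhibition read as zone of inhibition diameter (mm). Three repeat experiments, reported as averages.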

Candida tropicalis = assay: Antimicrobial activity against Candida tropicalis ATCC 13801 by disk diffusion method; procedure, shortened: as §2
Klebsiella pneumoniae [3] = assay: Antimicrobial activity against Klebsiella pneumoniae ATCC 13883 by agar dilution method; procedure, shortened: as §1
Pseudomonas aeruginosa [4] = assay: Antimicrobial activity against Pseudomonas aeruginosa ATCC 27853 by agar dilution method; procedure, shortened: as §1
Staphylococcus aureus [5] = assay: Antimicrobial activity against Staphylococcus aureus ATCC 25923 by disk diffusion method; procedure, shortened: as §2
[6] = system: Staphylococcus epidermidis; assay: Antimicrobial activity against Staphylococcus epidermidis ATCC 12228 by disk diffusion method; procedure, shortened: as §2
Enterobacter cloacae [7] = assay: Antimicrobial activity against Enterobacter cloacae ATCC 13047 by disk diffusion method; procedure, shortened: as §2
Escherichia coli [8] = assay: Antimicrobial activity against Escherichia coli ATCC 25922 by disk diffusion method; procedure, shortened: as §2
Klebsiella pneumoniae [9] = assay: Antimicrobial activity against Klebsiella pneumoniae ATCC 13883 by disk diffusion method; procedure, shortened: as §2
Pseudomonas aeruginosa [10] = assay: Antimicrobial activity against Pseudomonas aeruginosa ATCC 27853 by disk diffusion method; procedure, shortened: as §2
[11] = system: Staphylococcus epidermidis; assay: Antimicrobial activity against Staphylococcus epidermidis ATCC 12228 by agar dilution method; procedure, shortened: as §1
Enterobacter cloacae [12] = assay: Antimicrobial activity against Enterobacter cloacae ATCC 13047 by agar dilution method; procedure, shortened: as §1
Escherichia coli [13] = assay: Antimicrobial activity against Escherichia coli ATCC 25922 by agar dilution method; procedure, shortened: as §1

Structure (SMILES): COc1cc(-c2cc(=O)c3c(O)cc(O)cc3o2)ccc1O
Activity [1]: < 40%

Structure (SMILES): COc1ccc(-c2oc3cc(O)cc(O)c3c(=O)c2OC)cc1
Activity [1]: < 40%

Structure (SMILES): O=c1cc(-c2ccc(O)cc2)oc2cc(O)cc(O)c12
Activity [1]: < 40%

IC50 [1]: 48.9 µM
MIC (Staphylococcus aureus [2]): 400 µg/mL (≈ 640 µM)
Structure (SMILES): C[C@@H]1O[C@@H](O[C@@H]2[C@@H](O)[C@H](OCCc3ccc(O)c(O)c3)O[C@H](CO)[C@H]2OC(=O)/C=C/c2ccc(O)c(O)c2)[C@H](O)[C@H](O)[C@H]1O [ACETOSIDE]
Activity [1]: > 70%

Structure (SMILES): C[C@@H]1[C@H](O)[C@@H](C)/C=C/C=C/C=C/C=C/C=C/C=C/C=C/[C@H](O[C@@H]2O[C@H](C)[C@@H](O)[C@H](N)[C@@H]2O)C[C@@H]2O[C@](O)(C[C@@H](O)C[C@@H](O)[C@H](O)CC[C@@H](O)C[C@@H](O)CC(=O)O[C@H]1C)C[C@H](O)[C@H]2C(=O)O [AMPHOTERICIN B]
inhibition zone (IZ) (Candida albicans): 20 mm
inhibition zone (IZ) (Nakaseomyces glabratus): 24 mm
inhibition zone (IZ) (Candida tropicalis): 22 mm

IC50 [1]: 66.7 µM
Structure (SMILES): O=C(O)/C=C/c1ccc(O)c(O)c1 [CAFFEIC ACID]

Structure (SMILES): O=C(O)c1cc(O)c(O)c(O)c1 [GALLIC ACID]
IC50 [1]: 17.6 µM

MIC (Klebsiella pneumoniae [3]): 8 µg/mL (≈ 16.8 µM)
MIC (Pseudomonas aeruginosa [4]): 8.8 µg/mL (≈ 18.5 µM)
MIC (Staphylococcus aureus [2]): 4 µg/mL (≈ 8.41 µM)
MIC [11]: 4 µg/mL (≈ 8.41 µM)
MIC (Enterobacter cloacae [12]): 8 µg/mL (≈ 16.8 µM)
MIC (Escherichia coli [13]): 10 µg/mL (≈ 21 µM)
Structure (SMILES): CCN[C@@H]1C[C@H](N)[C@@H](O[C@H]2OC(CN)=CC[C@H]2N)[C@H](O)[C@H]1O[C@H]1OC[C@](C)(O)[C@H](NC)[C@H]1O [NETILMICIN]
inhibition zone (IZ) (Staphylococcus aureus [5]): 22 mm
inhibition zone (IZ) [6]: 24 mm
inhibition zone (IZ) (Enterobacter cloacae [7]): 22 mm
inhibition zone (IZ) (Escherichia coli [8]): 23 mm
inhibition zone (IZ) (Klebsiella pneumoniae [9]): 25 mm
inhibition zone (IZ) (Pseudomonas aeruginosa [10]): 20 mm

MIC (Klebsiella pneumoniae [3]): 790 µg/mL (≈ 1040 µM)
MIC (Pseudomonas aeruginosa [4]): 850 µg/mL (≈ 1120 µM)
IC50 [1]: 23.8 µM
MIC (Staphylococcus aureus [2]): 460 µg/mL (≈ 608 µM)
MIC [11]: 480 µg/mL (≈ 634 µM)
MIC (Enterobacter cloacae [12]): 890 µg/mL (≈ 1180 µM)
MIC (Escherichia coli [13]): 520 µg/mL (≈ 687 µM)
Structure (SMILES): C[C@@H]1O[C@@H](O[C@@H]2[C@@H](O)[C@H](OCCc3ccc(O)c(O)c3)O[C@H](CO)[C@H]2OC(=O)/C=C/c2ccc(O)c(O)c2)[C@H](O)[C@H](O)[C@H]1O[C@@H]1OC[C@](O)(CO)[C@H]1O [SAMIOSIDE]
Activity [1]: > 70%
inhibition zone (IZ) (Staphylococcus aureus [5]): 12 mm
inhibition zone (IZ) [6]: 16 mm
inhibition zone (IZ) (Enterobacter cloacae [7]): 10 mm
inhibition zone (IZ) (Escherichia coli [8]): 15 mm
inhibition zone (IZ) (Klebsiella pneumoniae [9]): 11 mm
inhibition zone (IZ) (Pseudomonas aeruginosa [10]): 10 mm
inhibition zone (IZ) (Candida albicans): 8 mm
inhibition zone (IZ) (Nakaseomyces glabratus): 11 mm
inhibition zone (IZ) (Candida tropicalis): 10 mm
